The values below come from ChEMBL document CHEMBL3585262, “(-)-α-Bisabolol, a Promising Oral Compound for the Treatment of Visceral Leishmaniasis” (J Nat Prod, 2015).

Active and inactive are the calls of the source. The calls are words filed in the database; no cut-off is given here.

For data set [1], the system named is Leishmania infantum. Kind of data set: Antileishmanial activity against Leishmania infantum promastigotes. It is filed as functional, organism-based.
For data set [2], the system named is Leishmania infantum. Kind of data set: Antileishmanial activity against Leishmania infantum promastigotes infected in Balb/c mouse assessed as reduction parasite load in liver at 50 mg/kg, po dosed daily starting 28 days after infection for 14 days by real-time PCR relative to control. On the technique in general: Quantitative PCR measures a nucleic acid by following its amplification.

Data set [3] has as its system Mus musculus. Kind of data set: Toxicity in ICR (CD1) mouse at 1000 mg/kg, po. It is filed as organism-based. The note with it: in vivo. Put shortly:
(§1)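 Mice were given daily oral doses of 50, 200 or 1000 mg/kg in olive oil for 14 days, alongside a noninfected healthy reference group. Animals were weighed weekly and checked for stress, pain, cutaneous signs and diarrhea. After sacrifice, spleen and liver were weighed, plasma biochemical and enzymatic values were assessed, and tissue sections were examined by light microscopy.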

For data set [4], the system named is Mus musculus. In words: Toxicity in ICR (CD1) mouse assessed as histological changes at 200 mg/kg, po. It is filed as organism-based. The note with it: in vivo. The gist of the method:
as §1

The nature of data set [5]: (§2) Cytotoxicity against mouse L929 cells after 72 hrs by trypan blue assay. It is filed as cell-based. To be noted: L929 cells. The gist of the method:
(§3)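 L929 fibroblasts were plated at 5 × 10^4/well in RPMI-1640 with 10% FBS at 37 °C, 5% CO2. They were exposed to 25–1000 μM compound, with diluent controls, for 72 h. Cells were mixed 1:1 with 0.4% trypan blue and live and dead cells counted in a hemocytometer. Survival was expressed relative to controls and CC50 approximated.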

Data set [6] can be described thus: Cytotoxicity against ICR(CD1) BMDM assessed as survival rate at 25 to 250 uM after 72 hrs by trypan blue assay. To be noted: mouse. The gist of the method:
(§4)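 Trypan Blue exclusion assay. BMDM (4 × 10^5/well) or L929 fibroblasts (5 × 10^4/well) incubated 72 h with 25–1000 μM compound, with DMSO diluent controls. Cells then mixed 1:1 with 0.4% Trypan Blue and live and dead cells counted in a hemocytometer. Survival ratio calculated against controls at each concentration.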

In data set [7] the test system is Mus musculus. In words: Toxicity in Balb/c mouse assessed as changes in plasma enzymatic changes at 50 and 200 mg/kg, po. To be noted: in vivo.
The subject of data set [8] is Leishmania donovani. Kind of data set: Antileishmanial activity against Leishmania donovani MHOM/IN/00/LEM138 infected in mouse BMDM cells assessed as reduction in infection at 150 uM after 48 hrs. The class given is functional. The note with it: MHOM/IN/00/LEM138, BMDM. The gist of the method: (§5)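 Mouse bone-marrow macrophages were differentiated with L929-conditioned medium and plated with coverslips. They were infected with stationary-phase promastigotes at a 10:1 parasite:macrophage ratio. Compound (25–1000 μM, 0.5% DMSO) was added for 48 h, at least in triplicate. Cells were Giemsa-stained and the percentage infected (≥1 amastigote) was counted by microscopy. Reduction was calculated relative to untreated or diluent wells.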

Data set [9] deals with Leishmania infantum. In words: Antileishmanial activity against Leishmania infantum MHOM/ES/2007/DP532JFJ infected in mouse BMDM cells assessed as reduction in intracellular amastigotes after 48 hrs. The class given is functional, organism-based. Put shortly:
(§6)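 Bone-marrow-derived macrophages from ICR (CD-1) mice, differentiated with L929-conditioned medium, plated 4 × 10^6 per well on coverslips and allowed to adhere 1 day. Infected with stationary-phase promastigotes at 10:1 parasite/macrophage, then exposed to 25–1000 μM for 48 h (0.5% DMSO). Giemsa-stained, infection percentage counted by microscopy. IC50 from linear regression of infection reduction; at least triplicate.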

Data set [10] relates to Leishmania infantum. Kind of data set: Antileishmanial activity against Leishmania infantum promastigotes infected in Balb/c mouse assessed as reduction parasite load in spleen at 50 mg/kg, po dosed daily starting 28 days after infection for 14 days by real-time PCR relative to control.
Data set [11] has as its system Mus musculus. In words: Toxicity in Balb/c mouse assessed as histological changes at 50 mg/kg, po. To be noted: in vivo.
Data set [12] relates to Leishmania amazonensis. In words: Antileishmanial activity against Leishmania amazonensis MHOM/BR/76/MA-76 intracellular amastigotes infected in BALB/c mouse peritoneal macrophages incubated for 24 hrs by Giemsa staining based light microscopy. The note with it: MHOM/BR/76/MA-76, 24 h. It is filed as functional, organism-based.
Data set [13] has as its system Leishmania donovani. In words: Antileishmanial activity against Leishmania donovani MHOM/IN/00/LEM138 infected in mouse BMDM cells assessed as reduction in intracellular amastigotes after 48 hrs. The class given is functional, organism-based. The gist of the method: as §6
A short description of data set [14]: Toxicity in po dosed rat. It is filed as organism-based. To be noted: in vivo.
Data set [15] in a line: (§7) Selectivity index, ratio of CC50 for mouse L929 cells to IC50 for Leishmania donovani MHOM/IN/00/LEM138. It is filed as functional.
A short description of data set [16]: Cytotoxicity against mouse L929 cells assessed as survival rate at 25 to 250 uM after 72 hrs by trypan blue assay. It is filed as cell-based. To be noted: read-out: Survival. The gist of the method: as §4
Data set [17] in a line: Cytotoxicity against human skin fibroblast cells. It is filed as cell-based.
Data set [18] in a line: (§8) Selectivity index, ratio of CC50 for mouse L929 cells to IC50 for Leishmania infantum MHOM/ES/2007/DP532JFJ. The class given is functional.
In data set [19] the test system is Leishmania infantum. In words: Antileishmanial activity against Leishmania infantum MHOM/ES/2007/DP532JFJ infected in mouse BMDM cells assessed as reduction in infection at 150 uM after 48 hrs. The class given is functional. The gist of the method:
as §5

The nature of data set [20]: Cytotoxicity against mouse J774.G8 cells assessed as reduction in cell viability incubated for 24 hrs by MTT assay. The class given is cell-based.
Data set [21] deals with Leishmania infantum. Kind of data set: Antileishmanial activity against Leishmania infantum promastigotes infected in Balb/c mouse assessed as parasite load in spleen at 200 mg/kg, po dosed daily starting 28 days after infection for 14 days by real-time PCR.
A short description of data set [22]: Cytotoxicity against mouse L929 cells assessed as survival rate at 500 uM after 72 hrs by trypan blue assay. The class given is cell-based. To be noted: read-out: Survival. Put shortly:
as §4

Data set [23] deals with Leishmania infantum. In words: Antileishmanial activity against Leishmania infantum promastigotes infected in ICR (CD1) mouse assessed as reduction in parasite load in spleen at 200 mg/kg, po dosed daily starting 28 days after infection for 14 days by real-time PCR co-treated with 104 mg Sb'v/kg/day, ip meglumine antimoniate for 14 days. It is filed as functional, organism-based. Put shortly:
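Female 4–6-week-old Balb/c mice received 10^7 stationary-phase L. infantum promastigotes ip, in groups of seven. From day 28 they were dosed orally each day for 14 days in olive oil; meglumine antimoniate 104 mg SbV/kg was given ip. Spleen and liver load was measured by L. infantum-specific qPCR in triplicate against a calibration curve, as parasites/mg, and reduction was taken versus untreated mice.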

Data set [24] has as its system Mus musculus. Kind of data set: Toxicity in Balb/c mouse assessed as changes in plasma biochemical changes at 50 and 200 mg/kg, po. The note with it: in vivo.
The nature of data set [25]: Cytotoxicity against mouse L929 cells assessed as survival rate at 1000 uM after 72 hrs by trypan blue assay. The class given is cell-based. To be noted: read-out: Survival. The gist of the method: as §4
Data set [26] relates to Leishmania infantum. In words: Antileishmanial activity against Leishmania infantum promastigotes infected in Balb/c mouse assessed as parasite load in liver at 200 mg/kg, po dosed daily starting 28 days after infection for 14 days by real-time PCR.
Data set [27] deals with L929. The description is as §2. The note with it: l929, 72 h. It is filed as cell-based. The gist of the method: as §3
Data set [28] deals with Leishmania infantum. In words: Antileishmanial activity against Leishmania infantum promastigotes infected in ICR (CD1) mouse assessed as reduction in parasite load in liver at 104 mg Sb'v/kg, ip dosed daily starting 28 days after infection for 14 days by real-time PCR relative to control. It is filed as functional, organism-based.
Data set [29] deals with Leishmania infantum. Kind of data set: Antileishmanial activity against Leishmania infantum promastigotes infected in ICR (CD1) mouse assessed as reduction in parasite load in spleen at 104 mg Sb'v/kg, ip treated 28 days after infection for 14 days by real-time PCR relative to control. It is filed as functional, organism-based.
Data set [30] deals with Leishmania infantum. In words: Antileishmanial activity against Leishmania infantum promastigotes infected in ICR (CD1) mouse assessed as parasite load in spleen at 104 mg Sb'v/kg, ip dosed daily starting 28 days after infection for 14 days by real-time PCR. The class given is functional, organism-based.
Data set [31] has as its system L929. The description is as §7. The class given is functional.
The subject of data set [32] is L929. The data set is described as §8. The class given is functional.
The subject of data set [33] is Leishmania infantum. In words: Antileishmanial activity against Leishmania infantum promastigotes infected in ICR (CD1) mouse assessed as parasite load in liver at 104 mg Sb'v/kg, ip dosed daily starting 28 days after infection for 14 days by real-time PCR. The class given is functional, organism-based.
[34] abbreviates: Leishmania infantum, MHOM/ES/2007/DP532JFJ, BMDM, 48 h.
The mark [35] stands for this setting: Leishmania donovani, MHOM/IN/00/LEM138, BMDM, 48 h.

The IC50 is the midpoint of a concentration-inhibition curve. What is called inhibition is the relative decrease from the control value, in per cent. By CC50 is commonly meant the concentration giving 50% cytotoxicity. A word on the LD50: it is the dose expected to kill half of the subjects tested. Low readings indicate a more toxic substance, high ones a less toxic substance. Take `CC(C)=CCC[C@@](C)(O)[C@@H]1CC=C(C)CC1`: the concentration for half-maximal inhibition (IC50) in data set [1] worked out at 49 µM; in data set [9] (setting [34]), 56.9 µM; in data set [12], 48 µM; in data set [13] (setting [35]), 39.4 µM. The inhibition result in [2], in data set [10], in data set [21] and in data set [26] was “Active” each time. Besides, the Activity entry in data set [3], in data set [4], in data set [6], in data set [7], in data set [11] and in data set [24] was “Non-toxic” throughout. In [5], this compound displayed a 50% cytotoxic concentration (CC50) at 72 h of more than 1000 µM. Moreover, the inhibition at 150 µM worked out at 89% in [8] and 85% in [19]. In [14], the LD50 was 14000 mg/kg. Besides, the figures for the “Ratio CC50/IC50” value in data set [15] and in data set [18] were more than 25 and more than 17, respectively. The viability at 72 h, up to 250 µM in [16] was 100%. Besides, in data set [17], the CC50 is more than 150 µM. Moreover, the CC50 at 24 h in data set [20] is 452 µM. Moreover, the viability at 72 h, 500 µM in data set [22] amounted to 86.7%. Moreover, in data set [23], the inhibition result was “inactive”. Besides, in [25], the viability at 72 h, 1000 µM is 62.3%.

Turning to `N=C(N)c1ccc(OCCCCCOc2ccc(C(=N)N)cc2)cc1.O=S(=O)(O)CCO`, in data set [5], the CC50 at 72 h amounted to 6.1 µM. Besides, the IC50 worked out at 1.5 µM in data set [9] (setting [34]) and 0.88 µM in data set [13] (setting [35]). The “Ratio CC50/IC50” value in data set [15] stood at 7; in [18], 4.

In turn, “MEGLUMINE ANTIMONATE [listing 1 of 2 here]” returned a CC50 in data set [27] of 273 µM. In addition, the IC50 in data set [9] (bmdm) is 144 µM; in data set [13] (bmdm), 96.4 µM.

Regarding “MEGLUMINE ANTIMONATE [listing 2 of 2 here]”, the result in data set [28] was Active. The inhibition result in [29] is “inactive”. Further, the inhibition entry in data set [30] and in [33] was “Active” in each case. Further, the Ratio CC50/IC50 in data set [31] came out at 3; in [32] it was 2.
